Screens: PubChem BioAssay, several laboratories
NPY-Y2 antag: NPY-Y2 receptor antagonists, primary screen, cell-based. 140,000 tested, 0.99% active. inhibition, % at 2.7 µM. NPY-Y2 expressing cells, antagonist mode. Neuropeptide Y receptor type 2 (Homo sapiens), P49146
NPY1 pot ag: NPY-Y1 receptor potentiators or agonists, primary screen, cell-based; Neuropeptide Y receptor type 1 (Homo sapiens), P25929; NPY-Y1 expressing cells, potentiator/agonist activation; activation, % at 3.6 µM; 220,000 tested, 0.37% active; in the data active = activation above about 33%, passing the limit was not always enough;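 also: cells stimulated with NPY at EC10 then isoproterenol at EC100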
Target sequence (P25929 whole entry, looked up): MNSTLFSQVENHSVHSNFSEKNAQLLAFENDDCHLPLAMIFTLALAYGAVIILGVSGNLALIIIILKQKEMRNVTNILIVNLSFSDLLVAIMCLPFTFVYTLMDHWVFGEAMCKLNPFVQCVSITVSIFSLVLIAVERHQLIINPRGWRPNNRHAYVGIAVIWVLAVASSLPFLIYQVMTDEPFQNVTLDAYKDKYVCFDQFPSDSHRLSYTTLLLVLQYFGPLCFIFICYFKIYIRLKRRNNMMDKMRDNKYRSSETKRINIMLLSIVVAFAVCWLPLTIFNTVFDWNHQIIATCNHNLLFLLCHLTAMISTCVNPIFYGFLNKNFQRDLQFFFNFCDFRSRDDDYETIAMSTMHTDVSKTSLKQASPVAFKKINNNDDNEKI
Furin inh: human furin inhibitors, primary screen, biochemical, fluorescence intensity; P09958; purified furin, fluorogenic substrate cleavage; inhibition, % at 20 µM or 30 µM; 220,000 tested, 0.061% active; AID 463115, 2010; in the data active = inhibition above about 25%
Cl transport mod: KCC2 cotransporter modulators, thallium flux, primary screen, cell-based, HEK293 KCC2, FluoZin-2 fluorescence, MLSMR. B-score of Tl+ flux slope (higher = more flux/activation; lower = inhibition) at 10 µM. KCC2 cells, thallium flux FluoZin-2 fluorescence. Solute carrier family 12 member 5 (Homo sapiens), Q9H2X9. 190,000 tested, 2.2% active;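 active = thallium flux slope and its plate-corrected score both differing from the plate sample mean at a set confidence after two filtering rounds, in either direction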;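 also: slope of fluorescence scaled to starting intensity during 10 to 20 s after thallium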
NPY-Y1 antag: NPY-Y1 receptor antagonists, primary screen, cell-based; Neuropeptide Y receptor type 1 (Homo sapiens), P25929; HEK293-CNG Y1 cells, membrane potential fluorescence; NPY at EC95, then isoproterenol; inhibition, % at 3.6 µM; 200,000 tested, 1% active; AID 1040, 2008;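 active = inhibition above the campaign mean inhibition of all tested compounds plus 3 SD, cut at about 20% in these data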
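Assay system: HEK293 Y1/CNG channel cell line; Doses: single compound dose of 3.6 µM, 0.4% DMSO; Timing: dye 3 h, compound 60 min room temperature, stimulation 45 min; Technique: Membrane-potential fluorescent dye readout; Measure: % inhibition of NPY effect.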
NPY2 pot ag: NPY-Y2 potentiators or agonists, primary screen, cell-based. cells expressing NPY-Y2, potentiator/agonist read-out. AID 1359, 2008. activation, % at 3.6 µM. 220,000 tested, 0.45% active. Neuropeptide Y receptor type 2 (Homo sapiens), P49146; in the data active = activation above about 27%;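 also: cells stimulated with NPY near EC25 plus isoproterenol at EC100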
NPY-Y1 ant conf: NPY-Y1 receptor antagonists, retest of hits, confirmation, HEK293-CNG cells, membrane potential fluorescence, triplicate. shares compounds with NPY-Y1 antag. cAMP; NPY challenge against isoproterenol-raised cAMP. inhibition, % at 3.6 µM. 1,200 tested, 21% active; in the data active = inhibition above about 20%
NPY2 antag ctr: NPY-Y2 receptor antagonists, selectivity check, confirmation, counter-screen for NPY-Y1 antagonist project, HEK293-CNG cells, membrane potential fluorescence, triplicate; AID 1255, 2008; shares compounds with NPY-Y1 antag; inhibition, % at 3.6 µM; antagonism; cells given NPY, then isoproterenol; 1,200 tested, 28% active
Large screens that a line does not name were inactive (follow-up assays come after a bar, where shown). Shown are actives, neighbours in structure and some others; about 3.7% of the full set was active somewhere. Rule as the data show it, unless noted: active = inhibition above about 17%; inactive = the rest.

FC(F)(F)c1cc(-c2ccco2)nc(-n2nc(C(F)(F)F)cc2C2CC2)n1	NPY-Y1 antag 21 (no result: Cl transport mod) | NPY-Y1 ant conf inactive | NPY2 antag ctr inactive
COc1ccc(-c2cc(-c3n[nH]c(=S)n3-c3ccccc3Cl)[nH]n2)cc1	NPY-Y1 antag 42 (no result: NPY-Y2 antag) | NPY-Y1 ant conf 47 | NPY2 antag ctr 73
COc1ccc(S(=O)(=O)N2CCc3cc(OC)c(OC)cc3C2)cc1	none (no result: NPY-Y2 antag, NPY-Y1 antag)
CCc1nnc(NS(=O)(=O)c2ccc(N=Cc3c(C)[nH]n(-c4ccc(Cl)cc4)c3=O)cc2)s1	none
O=C(NC(=S)Nc1ccc(Br)cn1)c1cncc(Br)c1	none
O=c1[nH]n(-c2cccc3cccnc23)c(=O)c2ccccc12	none
Cn1c(N)c(C(=O)COc2ccc(Cl)cc2Cl)c(=O)n(C)c1=O	none (no result: NPY-Y2 antag)
COc1ccc2c(c1)c(=O)c(C(=O)c1ccccc1)cn2Cc1ccc(C)cc1	none
COc1cc(-c2nnc(COc3ccc4ccccc4c3)o2)cc(OC)c1OC	NPY-Y1 antag 23 (no result: Cl transport mod) | NPY-Y1 ant conf inactive | NPY2 antag ctr inactive
CC(C)(C)c1ccc(-c2cn(-c3ccc(Br)cc3)c3[n+]2CCCS3)cc1	NPY-Y1 antag 55 (no result: NPY-Y2 antag) | NPY-Y1 ant conf 68 | NPY2 antag ctr 32
Cc1ccc(-c2cc(N)n[nH]2)cc1	none (no result: Cl transport mod)
CC(=O)CSc1nnc(-c2ccc3c(c2)OCO3)o1	NPY-Y1 antag 21 | NPY-Y1 ant conf inactive | NPY2 antag ctr inactive
CC1(C(=O)NC(=S)N(CCC#N)c2ccccc2)CC1(Cl)Cl (configuration not stated)	none
CC(/C=C/c1ccc2c(c1)OCO2)=N\NC(=O)c1ccccc1	NPY-Y1 antag 24 (no result: NPY-Y2 antag) | NPY-Y1 ant conf inactive | NPY2 antag ctr inactive
CC(C)(C)C(=O)OCc1nc(-c2ccc(F)cc2)cs1	none (no result: NPY-Y2 antag, NPY-Y1 antag)
CCc1ccc2[nH]c(=O)c(CN(CCN(C)C)C(=S)NCc3ccco3)cc2c1	none (no result: NPY-Y2 antag)
O=C(Nc1ccc(F)cc1F)c1sccc1SCc1cccc(C(F)(F)F)c1	NPY-Y1 antag 48 | NPY-Y1 ant conf 23 | NPY2 antag ctr 17
Clc1ccc(-c2ccn[nH]2)cc1	none (no result: NPY-Y2 antag)
O=C(Nc1ccc(F)cc1)c1sccc1SCc1cccc(C(F)(F)F)c1	NPY-Y1 antag 25 | NPY-Y1 ant conf inactive | NPY2 antag ctr inactive
COc1ccc(-n2cc(-c3ccccc3)c3c(NCCCN4CCOCC4)ncnc32)cc1	NPY-Y1 antag 26 (no result: NPY-Y2 antag) | NPY-Y1 ant conf inactive | NPY2 antag ctr inactive
O=C(Cn1c(C(=O)N2CCN(C3CCCCC3)CC2)cc2sccc21)c1ccccc1	NPY-Y1 antag 22 | NPY-Y1 ant conf inactive | NPY2 antag ctr inactive
COc1ccc(CN(C(=O)c2nsc(Cl)c2Cl)C(C(=O)NC2CCCCC2)c2ccc(OC)cc2)cc1 (configuration not stated)	NPY-Y1 antag 22 | NPY-Y1 ant conf inactive | NPY2 antag ctr inactive
Cc1ccc(Nc2nc(-c3c(C)nc4ncccn34)cs2)cc1	NPY-Y1 antag 24 | NPY-Y1 ant conf inactive | NPY2 antag ctr inactive
CN1CCN(c2nc(-c3cccnc3)nc3scc(-c4ccccc4)c23)CC1	NPY-Y1 antag 28 (no result: NPY-Y2 antag) | NPY-Y1 ant conf inactive | NPY2 antag ctr inactive
CC(C)(CO)NCc1ccccc1OCC(=O)Nc1ccccc1	none
COc1ccc(CC(=S)N2CCOCC2)cc1F	none
O=C(O)c1cccc(-c2ccc(/C=N/n3cnc4sc5c(c4c3=O)CCCC5)o2)c1	none (no result: NPY-Y2 antag, NPY-Y1 antag)
O=[N+]([O-])c1c(Nc2ccccc2)ccc2nonc12	none (no result: Cl transport mod)
CN1CCN(c2ccccc2NC(=O)COc2ccccc2)CC1	NPY-Y1 antag 21 | NPY-Y1 ant conf inactive | NPY2 antag ctr inactive
CCc1[nH]nc2c1C(c1cccc(OC(=O)N3CCOCC3)c1)C(C#N)=C(N)O2 (configuration not stated)	none
COc1ccc(-c2cc(C(F)(F)F)n3nc(C(=O)NCc4ccco4)cc3n2)cc1	NPY-Y1 antag 24 (no result: Cl transport mod) | NPY-Y1 ant conf inactive | NPY2 antag ctr inactive
COC(=O)[C@@]1(Cc2ccc(F)cc2)[C@H]2c3cc(C(=O)N(C)C)n(Cc4ccc(OC(F)(F)F)cc4)c3C[C@H]2CN1C(=O)c1ccccc1	NPY-Y1 antag 35 | NPY-Y1 ant conf inactive | NPY2 antag ctr inactive
Cc1ccc(-c2nc(NCc3ccc(F)cc3)n(S(C)(=O)=O)n2)cc1	none (no result: NPY-Y2 antag)
CCC(=O)N1CCN(c2ccccc2NC(=O)COc2cccc(C)c2)CC1	Cl transport mod 13, NPY-Y1 antag 20 | NPY-Y1 ant conf inactive | NPY2 antag ctr inactive
O=C(COC(=O)c1cc(NS(=O)(=O)c2cccs2)ccc1O)Nc1ccccc1	none (no result: NPY-Y2 antag, NPY-Y1 antag)
COc1ccc(N2CCN(C(=O)C3(C)CC3(Cl)Cl)CC2)cc1 (configuration not stated)	none
COc1ccc(NC(=O)c2sccc2SCc2cccc(C(F)(F)F)c2)cc1	NPY-Y1 antag 32 | NPY-Y1 ant conf inactive | NPY2 antag ctr inactive
CC(=O)NCCC(=O)N1CCCC(C(=O)c2ccc3c4c(cccc24)CC3)C1 (configuration not stated)	none (no result: NPY-Y2 antag)
O=[N+]([O-])c1ccc2c(c1Nc1ccccc1)=NC1(CCCCC1)N=2	none (no result: Cl transport mod)
CCOC(=O)C1CCCN(c2cc(=O)n(C3CCCCC3)c(=O)[nH]2)C1 (configuration not stated)	none (no result: NPY-Y2 antag)
Cc1ccc(-c2ccc(C(=O)O)[nH]2)cc1	NPY-Y1 antag 28 (no result: Cl transport mod) | NPY-Y1 ant conf inactive | NPY2 antag ctr inactive
CCn1c(=O)c(=O)[nH]c2cc(C(=O)N3CCN(Cc4ccc5c(c4)OCO5)CC3)ccc21	none (no result: NPY-Y2 antag)
Nc1nonc1C(=O)NCCNCc1ccccc1OCc1ccccc1F	none
CS(=O)(=O)c1nc(-c2ccco2)cc(C(F)(F)F)n1	NPY-Y1 antag 24 (no result: Cl transport mod) | NPY-Y1 ant conf inactive | NPY2 antag ctr 46
CCCc1cc(C(=O)O)c2ccccc2n1	none
COc1ccccc1CNC(=O)c1c(N)n(CCCN2CCOCC2)c2nc3ccccc3nc12	NPY-Y1 antag 23 | NPY-Y1 ant conf inactive | NPY2 antag ctr inactive
N#Cc1nc(COc2ccccc2)oc1N1CCC(Cc2ccccc2)CC1	NPY-Y1 antag 32 (no result: Cl transport mod) | NPY-Y1 ant conf 21 | NPY2 antag ctr 21
COc1ccc(C(=O)c2coc3ccc(O)c(CN4CCCC4)c23)cc1	NPY-Y1 antag 21 (no result: Cl transport mod) | NPY-Y1 ant conf inactive | NPY2 antag ctr 21
